Calls of active or inactive are those of the source. The rule behind the calls is not given here.
What was measured:
Bacillus subtilis [1] = assay: Antibacterial activity against Bacillus subtilis NCIB 3610 DS1677 harboring marker-less hag mutant assessed as inhibition of surface colony-spreading at 15 ug/ml after overnight incubation at 32 degree C relative to control; assay type: functional; conditions: subsp. subtilis str. NCIB 3610 DS1677
Procedure, shortened: (§1)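 DS1677 inoculated at the centre of Tryptic soy broth soft agar (7 g L⁻¹) containing compound, incubated, then average colony diameter measured. % inhibition of spreading is relative to a DMSO control. Duplicate or triplicate, with the assay repeated if replicates differed by >10% in diameter. NPG isomers at 30 µg mL⁻¹, other compounds at 15 µg mL⁻¹.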

Bacillus subtilis [2] = assay: Antibacterial activity against Bacillus subtilis NCIB 3610 DS1677 harboring marker-less hag mutant assessed as inhibition of surface colony-spreading at 75 ug/ml after 24 hrs relative to control; assay type: functional; conditions: subsp. subtilis str. NCIB 3610 DS1677
Procedure, shortened: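 Marker-less hag mutant DS1677 on MK agarose (semi-solid, complete defined nutrients) plates containing 75 µg mL⁻¹ compound in DMSO. Control plates contained 75 µg mL⁻¹ DMSO. Colony spreading compared with control.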

Bacillus subtilis [3] = assay: Antibacterial activity against Bacillus subtilis NCIB 3610 DS1677 harboring marker-less hag mutant assessed as inhibition of surface colony-spreading after 16 hrs relative to control; assay type: functional; conditions: subsp. subtilis str. NCIB 3610 DS1677, 16 h
Procedure, shortened: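 B. subtilis hag deletion strain DS1677: 3 µL of an overnight LB culture spotted on Tryptic soy broth agar (7 g L⁻¹), dried 3–4 h, with graded inhibitor levels. Plates in duplicate, grown 16 h at 32 °C. IC50 derived from measured colony diameters.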

Proteus mirabilis = assay: Antibacterial activity against Proteus mirabilis 7002 assessed as inhibition of swarming by plate swarm assay; assay type: functional, organism-based
Procedure, shortened: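 Proteus plate swarm assay. Each compound at 75 µg mL⁻¹ in the plate, with swarming judged by visible effect.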

Bacillus subtilis [4] = assay: Antibacterial activity against Bacillus subtilis NCIB 3610 DS1677 harboring marker-less hag mutant assessed as inhibition of surface colony-spreading at 30 ug/ml after overnight incubation at 32 degree C relative to control; assay type: functional; conditions: subsp. subtilis str. NCIB 3610 DS1677; procedure, shortened: as §1
Bacillus anthracis [5] = assay: Antibacterial activity against Bacillus anthracis Sterne assessed as inhibition of surface colony-spreading after overnight incubation; assay type: functional, organism-based
Bacillus subtilis [6] = assay: Antibacterial activity against erythromycin-lincomycin resistant Bacillus subtilis NCIB 3610 DS64 harboring hag deletion mutant assessed as inhibition of surface colony-spreading at 75 ug/ml after 24 hrs relative to control; assay type: functional; conditions: subsp. subtilis str. NCIB 3610 DS64
Procedure, shortened: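 hag mutant DS64 (MLS antibiotic marker) inoculated at the centre of MK agarose plates with or without 75 µg mL⁻¹ compound, grown 24 h at 37 °C. Surface film spreading scored against the untreated plate.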

Bacillus anthracis [7] = assay: Antibacterial activity against Bacillus anthracis Sterne assessed as inhibition of surface colony-spreading at 75 ug after overnight incubation; assay type: functional, organism-based

CO[C@H](c1ccc(S(C)(=O)=O)cc1)[C@@H](O)CO
inhibition at 15 µg/mL (Bacillus subtilis [1]): 0%

O=[N+]([O-])c1ccc([C@@H](O)[C@@H](O)CO)cc1
inhibition (Bacillus subtilis [2]): Active
IC50 (Bacillus subtilis [3]): 122 µM
inhibition (Proteus mirabilis): Active
inhibition at 30 µg/mL (Bacillus subtilis [4]): 24.8%
IC50 (Bacillus anthracis [5]): > 150 µM

CS(=O)(=O)Oc1ccc(C(O)C(O)CO)cc1 (mixture of isomers)
inhibition at 15 µg/mL (Bacillus subtilis [1]): 11.5%

CS(=O)(=O)c1ccccc1[C@@H](O)[C@@H](O)CO
inhibition at 15 µg/mL (Bacillus subtilis [1]): 0%

CS(=O)(=O)c1ccc([C@H](O)[C@H](O)CO)cc1
inhibition at 15 µg/mL (Bacillus subtilis [1]): 1.6%

O=[N+]([O-])c1ccc(C(O)C(O)CO)cc1 (stereo not given)
inhibition (Bacillus subtilis [6]): Active

O=[N+]([O-])c1ccc([C@@H](O)[C@H](O)CO)cc1
inhibition (Bacillus subtilis [2]): inactive
inhibition (Proteus mirabilis): Active
inhibition at 30 µg/mL (Bacillus subtilis [4]): 16.1%

COC(=O)c1ccc(C(O)C(O)CO)cc1 (mixture of isomers)
inhibition at 15 µg/mL (Bacillus subtilis [1]): 0%

COC[C@H](OC)[C@H](OC)c1ccc(S(C)(=O)=O)cc1
inhibition at 15 µg/mL (Bacillus subtilis [1]): 18.5%

O=[N+]([O-])c1ccc([C@H](O)[C@H](O)CO)cc1
inhibition (Bacillus subtilis [2]): inactive
inhibition (Proteus mirabilis): inactive
inhibition at 30 µg/mL (Bacillus subtilis [4]): 1.5%

COC[C@H](O)[C@H](O)c1ccc(S(C)(=O)=O)cc1
inhibition at 15 µg/mL (Bacillus subtilis [1]): 10.1%

CS(=O)(=O)c1ccc([C@H](O)[C@@H](O)CO)cc1
inhibition at 15 µg/mL (Bacillus subtilis [1]): 0%

CS(=O)(=O)c1ccc([C@@H](O)[C@@H](O)CO)cc1
inhibition at 15 µg/mL (Bacillus subtilis [1]): 95.3%
inhibition (Bacillus anthracis [7]): Active
IC50 (Bacillus anthracis [5]): 12 µM

OCC(O)C(O)c1ccccc1 (mixture of isomers)
inhibition at 15 µg/mL (Bacillus subtilis [1]): 12.9%

OCC(O)C(O)c1ccc(O)cc1 (mixture of isomers)
inhibition at 15 µg/mL (Bacillus subtilis [1]): 12.9%

CSc1ccc(C(O)C(O)CO)cc1 (mixture of isomers)
inhibition at 15 µg/mL (Bacillus subtilis [1]): 0%

NS(=O)(=O)c1ccc(C(O)C(O)CO)cc1 (mixture of isomers)
inhibition at 15 µg/mL (Bacillus subtilis [1]): 4.5%

O=[N+]([O-])c1ccc([C@H](O)[C@@H](O)CO)cc1
inhibition (Bacillus subtilis [2]): inactive
inhibition (Proteus mirabilis): inactive
inhibition at 30 µg/mL (Bacillus subtilis [4]): 0%

CS(=O)(=O)c1cccc(C(O)C(O)CO)c1 (mixture of isomers)
inhibition at 15 µg/mL (Bacillus subtilis [1]): 10.5%

CS(=O)(=O)c1ccc([C@@H](O)[C@H](O)CO)cc1
inhibition at 15 µg/mL (Bacillus subtilis [1]): 69.1%
inhibition (Bacillus anthracis [7]): Active

COC[C@H](O)[C@H](OC)c1ccc(S(C)(=O)=O)cc1
inhibition at 15 µg/mL (Bacillus subtilis [1]): 0%

C=C[C@H](O)c1ccc(S(C)(=O)=O)cc1
inhibition at 15 µg/mL (Bacillus subtilis [1]): 21.3%

Source: ChEMBL document CHEMBL1833891, “New inhibitors of colony spreading in Bacillus subtilis and Bacillus anthracis” (Bioorg Med Chem Lett, 2011)
